Screens: PubChem, The Scripps Research Institute Molecular Screening Center
Hits are enriched below; roughly 2.9% of the tested compounds scored in any of these assays.
M1 ag parental: nonselective activator or artifact in parental CHO-K1 cells. Fluo-8 calcium fluorescence; scaled to maximal ATP response, vehicle zero. activation, % at 3 µM. 360,000 tested, 0.48% active; in the data active means activation above about 15%;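 further: untransfected CHO-K1 host cells lacking M1 receptor as counterscreen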
CHO-K1 Ca antag: counter-screen for M1 antagonists: effect in parental CHO-K1 cells; ATP-induced calcium, Fluo-8 fluorescence; inhibition, % at 3 µM; 360,000 tested, 0.6% active; AID 602250;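 active means inhibition above a per-plate cutoff, the plate's mean sample inhibition plus 3 SD, cut at about 24% in these data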
CHO-K1 Ca PAM: counter-screen for M1 PAMs: effect in parental CHO-K1 cells; ATP EC20, Fluo-8 calcium fluorescence; 0% at ATP EC20, 100% at ATP max; activation, % at 3 µM; 360,000 tested, 0.02% active;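 active means activation above the run cutoff, the mean activation of all test compounds plus 3 SD, cut at about 40% in these data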;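 further: peak over basal fluorescence ratio in a 140 s read after ATP addition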
OX1R antag-1: human HCRTR1 antagonism. AID 434989. inhibition, % at 5 µM. O43613. CHO/OX1R cells, Fluo-8 calcium fluorescence, orexin A. 330,000 tested, 0.43% active;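 active means inhibition above its plate's threshold, mean inhibition of all tested compounds on the plate plus 3 SD, cut at about 37% in these data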
Target sequence (O43613 whole entry, looked up): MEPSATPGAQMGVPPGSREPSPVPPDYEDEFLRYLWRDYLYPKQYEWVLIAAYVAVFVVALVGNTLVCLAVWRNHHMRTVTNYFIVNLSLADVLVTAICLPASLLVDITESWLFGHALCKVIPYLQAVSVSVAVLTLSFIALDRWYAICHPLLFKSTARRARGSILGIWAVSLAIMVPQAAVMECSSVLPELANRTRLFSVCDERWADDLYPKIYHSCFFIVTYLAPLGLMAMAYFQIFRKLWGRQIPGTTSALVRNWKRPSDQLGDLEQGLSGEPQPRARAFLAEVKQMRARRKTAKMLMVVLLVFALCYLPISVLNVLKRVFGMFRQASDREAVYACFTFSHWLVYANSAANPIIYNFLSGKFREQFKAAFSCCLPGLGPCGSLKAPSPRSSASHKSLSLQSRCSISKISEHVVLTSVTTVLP
OX1R antag-2: OX1R (human) antagonism. O43613. OX1R-expressing cells, FRET antagonist read-out. inhibition, % at 6.6 µM. 330,000 tested, 1.8% active. AID 485270; in the data active means inhibition mostly above about 38%, no sharp cut-off; inactive means mostly below about 40%
CHO parental Ca: counter-screen for OX1R antagonists: effect in parental CHO cells; parental CHO-K1, ATP-induced calcium, Fluo-8 fluorescence; 330,000 tested, 0.63% active; inhibition, % at 5.6 µM;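 active means inhibition above that plate's mean sample inhibition plus 3 SD, cut at about 26% in these data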
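Measured by: calcium-sensitive Fluo-8 fluorescence / Test system: CHO parental line / Controls: ATP-challenged DMSO wells low, unchallenged DMSO wells high / Measure: % inhibition / Compound: single nominal dose of 5.6 µM per compound / Replicates: single well per compound, no replicates / Reagent: ATP as calcium-mobilizing challenge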
Of the large screens only hits and unclear results are named; the others gave an inactive call.

Cc1ccc(CNC(=O)C2COc3ccccc3O2)cc1 (stereo not drawn)	none
CCCNS(=O)(=O)c1ccc(CCC(=O)Nc2cc(Cl)ccc2Oc2ccccc2)cc1	none (no result: OX1R antag-1, OX1R antag-2, CHO parental Ca)
Cc1ccc(SCc2c(C(=O)N/N=C/c3ccoc3)nnn2-c2nonc2N)cc1	OX1R antag-2 44.8
CC1(C(=O)NCC2CC2)Cc2c(-c3cccc(C(F)(F)F)c3)ccnc2O1 (stereo not drawn)	none (no result: OX1R antag-1, OX1R antag-2, CHO parental Ca)
c1ccc(-c2csc(-n3cnnn3)n2)cc1	CHO-K1 Ca antag 30
Cc1ccc2c(c1)c1c3n2CC(=C2C(=O)OC(C)(C)OC2=O)NC3CCC1 (stereo not drawn)	OX1R antag-2 43
O=[N+]([O-])c1ccc(CSc2nc3ccccc3o2)cc1	none
COc1ccc(CNCCC(c2ccc(OC)cc2)c2ccccc2OC)cc1 (stereo not drawn)	none
COc1ccc(-n2nc3cc(C)c(NC(C)=O)cc3n2)cc1	CHO-K1 Ca antag 30
COc1ccc2c(c1)C=C(CN1CCC(CO)(CCc3ccccc3)CC1)CO2	none
COc1ccc(OC)c(S(=O)(=O)N/N=C(/C)c2ccc3c(c2)OCO3)c1	none (no result: OX1R antag-1, OX1R antag-2, CHO parental Ca)
CNc1nc(SC)n(C)c(=O)c1N=O	OX1R antag-2 48 (no result: M1 ag parental, CHO-K1 Ca antag, CHO-K1 Ca PAM)
CCN1CCCC1CNC(=O)C(=O)NC (stereo not drawn)	none
CCS(=O)(=O)n1nc(-c2ccccc2)cc1N	none
NNC(=O)c1nc(-c2ccccc2)cc(-c2ccccc2)n1	none (no result: OX1R antag-1, OX1R antag-2, CHO parental Ca)
COc1cc(/C=N/Nc2nc(N3CCCC3)nc(N3CCCC3)n2)ccc1O	none
O=C1NCCCC1C(=O)N/N=C/c1ccc([N+](=O)[O-])cc1 (stereo not drawn)	OX1R antag-2 54
COc1ccc(S(=O)(=O)N2CCCCC2)cc1	CHO-K1 Ca antag 27.0
CSc1oc(-c2ccccc2)nc1S(=O)(=O)c1ccc(C)cc1	CHO parental Ca 29
O=S(=O)(c1ccc2nc(N3CCN(c4ccccc4F)CC3)ccc2c1)N1CCCCC1	CHO-K1 Ca antag 25
COc1ccc(CN2CCN(Cc3csc(C(C)=O)c3)CC2CCO)c(C)c1C (stereo not drawn)	none
O=C(N/N=C/c1ccc([N+](=O)[O-])s1)c1ccncc1	OX1R antag-2 72
CCOc1ccccc1N(C)C(=O)CCS(=O)(=O)c1ccc2c(c1)NC(=O)C(C)S2 (stereo not drawn)	none
O=C1NC(=S)NC1=Cc1ccc2c(c1)CCC2	none (no result: OX1R antag-1, OX1R antag-2, CHO parental Ca)
Cc1csc(N/N=C\c2cccnc2)n1	M1 ag parental 17.0
COc1ccccc1Oc1ccc(N2CC(C(=O)OCC(=O)c3ccccc3)CC2=O)cc1 (stereo not drawn)	none
Cn1c(=O)c(C(=O)COc2ccc(C#N)cc2)c(N)n(Cc2ccccc2)c1=O	M1 ag parental 33.8
CCOC(=O)C1=C(C)c2ccccc2OC1(CC)C(=O)OCC (stereo not drawn)	none
CCN(CC)c1ccc(C(=C2C=CC(=[N+](CC)CC)C=C2)c2ccccc2)cc1	M1 ag parental 39, CHO-K1 Ca antag 75 (no result: OX1R antag-1, OX1R antag-2, CHO parental Ca)
O=C(/C=C/c1ccc(F)cc1)NC(=S)NNC(=O)[C@H]1C[C@@H]1c1ccccc1	M1 ag parental 39.8
COc1cccc(-c2ccc3nnc(SCC(=O)N4CCOCC4)n3n2)c1	OX1R antag-2 51
COCCCNC(=O)CN1C(=O)/C(=C/c2ccccc2)Sc2ccccc21	OX1R antag-2 67.8
CCN(c1ccc(OC)cc1)S(=O)(=O)c1cc(-c2cc(C)no2)ccc1OC	none
CNC(=S)N/N=C/c1c(Cl)cccc1Cl	none
CN(C)n1cccc1/C=C(\C#N)S(=O)(=O)c1ccc(Cl)cc1	OX1R antag-1 63.3, CHO parental Ca 64.8
COC(=O)C(=Cc1ccc(-c2ccsc2C(=O)OC)o1)C(=O)OC	OX1R antag-2 50
CCOC(=O)c1oc2ccc(S(=O)(=O)n3nc(-c4ccccc4)cc3N)cc2c1C	CHO parental Ca 32
O=C(C1=C(O)C(=O)N(c2nccs2)C1c1ccccc1)c1cc2ccccc2o1 (stereo not drawn)	M1 ag parental 24, OX1R antag-1 52
O=C(Nc1cccc([N+](=O)[O-])c1)ONC1=NCCCCC1	none
CCc1nnc(N/N=C/c2cc(Br)c(O)cc2O)n1N	OX1R antag-2 72.3
C=CCN(c1ccc(OC)cc1)S(=O)(=O)c1ccc(Cl)c(C(=O)OCC(=O)NC2CC2)c1	none
CCCCSCCCNC(=O)c1ccc(CS(=O)(=O)c2ccc(OC)cc2)o1	none
CC(=O)c1ccccc1NC(=O)COC(=O)CCC1CCCC1	none
Cc1ccc(NC(=O)CCC(=O)c2ccc(F)cc2)cc1Cl	none
COc1ccc(-c2c(C)nc3c(-c4ccccn4)cnn3c2N)cc1	none (no result: OX1R antag-1, OX1R antag-2, CHO parental Ca)
CC1CCN(C(=O)Cn2c3ccccc3c3nc4n(c(=O)c32)CCCS4)CC1	none
CSc1ccccc1NC(=O)CN(C)C(=O)COc1cccc2cccnc12	OX1R antag-2 32.1
Cc1ccc(S(=O)(=O)N2CCC(=O)N(CCOCc3ccc(C(F)(F)F)cc3)CC2)cc1	CHO parental Ca 49
Cn1c2[n+](c3ccc(Cl)cc3c1=O)Cc1ccccc1-2	M1 ag parental 16
COc1ccc(C2=Nc3ccccc3NC(=O)C2N(C(=O)c2cnc(C)cn2)c2ccc(N3CCOCC3)cc2)cc1 (stereo not drawn)	none (no result: OX1R antag-1, OX1R antag-2, CHO parental Ca)
Cc1ccc(CN(C)C(=O)COC(=O)CSc2ccc(C(N)=O)cc2[N+](=O)[O-])cc1	OX1R antag-2 58
CN(C)S(=O)(=O)N1CCC(Oc2ccc(C(=O)NC3Cc4ccccc4C3)cc2)CC1	none
O=C(Cc1ccccc1)NCC(=O)N/N=C/c1ccc([N+](=O)[O-])s1	OX1R antag-2 52
COc1cc2cccc(OC)c(=O)c2c(O)c1OC	OX1R antag-2 66
CCS(=O)(=O)c1ncc(Cl)c(C(=O)Nc2ccc(S(=O)(=O)N3CCC(C)CC3)cc2)n1	OX1R antag-2 47, CHO parental Ca 41
Cc1ncc(C(O)c2ccc(N(C)C)cc2)n1Cc1ccccc1 (stereo not drawn)	none (no result: OX1R antag-1, OX1R antag-2, CHO parental Ca)
CN1c2ccccc2C(C)(C)[C@]12C=Cc1cc(O)ccc1O2	CHO parental Ca 47.7
Cc1ccc(/C=N/NC(=O)c2ccc3c(c2)OCCO3)s1	none
COc1cc(C(=O)Nc2cccc(C)c2C)ccc1OCC(=O)N1CCOCC1	none
CCn1cc(Cl)c(C(=O)N2N=C(c3ccc4ccccc4c3)CC2c2ccccc2O)n1 (stereo not drawn)	CHO parental Ca 60.4
CC(C)N(Cc1ccccc1)C(=O)CC(=O)N(Cc1ccccc1)C(C)C	none
CC1CCCCC12NC(=O)N(CC(=O)Nc1cccnc1)C2=O (stereo not drawn)	none (no result: OX1R antag-1, OX1R antag-2, CHO parental Ca)
CCOC(=O)CSc1cc(C)nc2ccc(OC)cc12	CHO-K1 Ca antag 24
